# NF-kB expr up = raises NF-kB expression in human neuronal cells. NF-kB reporter expression; active compounds read high. fold change at 12.5 µM. hit rate 1.6% among 190,000. AID 1239; in the data active = fold change above about 3.3
# APP 5'UTR act = APP 5'UTR luciferase reporter activation; SH-SY5Y APP 5'UTR luciferase reporter, luminescence; zero percent = DMSO vehicle wells; activation, % at 2 µM; hit rate 1% among 190,000;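 active = activation above a set limit, based on mean plus 3 SD of controls, cut at about 140% in these data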
# STAT1 activator = STAT1 signaling activation | NIH 3T3 STAT1-luciferase reporter, IFN-gamma, luminescence; 100% = IFN-gamma alone, no compound | activation (% of control), % at 5.5 µM | hit rate 2.6% among 200,000 | AID 932;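 active = activation above the screen-wide mean activation plus 3 SD, cut at about 130% in these data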
# STAT1 inh = reduces IFN-gamma driven STAT1 reporter signal; NIH 3T3 STAT1-luciferase reporter, luminescence; inhibition, % at 5.5 µM; hit rate 0.35% among 200,000;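 active = inhibition above a set limit, the mean inhibition across all tested compounds plus 3 SD, cut at about 34% in these data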
# Pf gamet viab = kills late stage P. falciparum gametocytes; P. falciparum stage V gametocytes, ATP luminescence, 24 h; inhibition, % at 10.9 µM; hit rate 0.065% among 150,000; AID 743093;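 active = inhibition above the mean plus 3 SD of compounds within the control limits, set per campaign, cut at about 38% in these data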
# STAT3 activator = activators of IL-6 induced STAT3 signaling; U3A cells, IL-6 STAT3-luciferase reporter, luminescence; 100% = signal with IL-6 EC80 alone; activation (% of control), % at 5.6 µM; hit rate 0.91% among 190,000;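 active = activation above the screen-wide mean of compound activation plus 3 SD, cut at about 130% in these data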
#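 Test system: Human STAT1-deficient U3A cells with stable STAT3-luciferase reporter | Also added: Interleukin-6, 33 ng/mL | Timing: Compound pre-incubation 1 h before IL-6, then 6 h stimulation at 37 °C | Technique: Luciferase reporter luminescence | Read-out: Percent of IL-6-only median luminescence | Benchmarks: IL-6-only wells as 100% reference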
# Numbers stand for hits; – = inactive; · = not tested or not shown. In the library only some 3.9% were active in any assay of this set; here they are far more common.
SMILES,NF-kB expr up,APP 5'UTR act,STAT1 activator,STAT1 inh,Pf gamet viab,STAT3 activator
Cc1ccc(C#N)c(SCC(=O)Nc2nccs2)n1,–,175.0,–,–,–,–
Cc1c(C(=O)NCc2ccoc2)oc2ccc3c(c12)C(=O)CC(C)(C)O3,3.85,–,146.5,–,·,–
N/C(=N\OC(=O)c1ccc2ccccc2c1)c1ccncc1,–,149.2,147.8,–,–,–
CC(C)N1CCc2c(sc(NC(=S)NC(=O)c3ccccc3)c2C#N)C1,–,–,134,–,–,–
COc1ccc2c(c1OC)C(=O)N(c1ccc(C)cc1)C2=O,–,–,129,–,·,–
COc1ccccc1OCCCC(=O)Nc1nccs1,–,–,133.5,–,–,–
C=CCn1c(O)c(C=Nc2ccc(CN3CCCCC3)cc2)c(=O)[nH]c1=S,·,·,·,·,–,·
N#Cc1c(NCCO)nc(NCc2ccccc2)c2c1CCN(Cc1ccccc1)C2,5.8,–,–,–,·,–
O=c1oc2ccccc2cc1-c1nc2ccccc2o1,4.39,151.8,–,–,·,–
COc1ccc(/C(N)=N/OC(=O)c2ccc3c(c2)OCO3)cc1OC,–,–,–,–,·,–
Cc1c(C(=O)NCCc2ccc3c(c2)OCCO3)oc2ccccc12,–,–,–,–,·,–
O=C(c1ccc(COc2ccccc2Cl)o1)N1CCCC1,–,–,–,35,–,–
CCc1ccc(NC(=O)Nc2cccc(OC)c2)cc1,–,160.6,146.3,–,–,–
O=c1oc2ccccc2nc1/C=C(\O)c1ccccc1,·,·,·,·,–,·
c1ccc(-c2cnnc(N3CCCCC3)n2)cc1,–,–,142,–,·,–
CCc1ccccc1NC(=O)c1ccc(-c2csc(C)n2)cc1,·,·,·,·,–,·
CCOc1ccc(C(=O)/C=C/c2cn(CN3CCN(C)CC3)c3ccccc23)cc1,3.42,–,–,–,·,–
CN(C)c1ccc(C=Nc2ccccc2C(N)=O)cc1,3.7,166,135,–,–,–
NC(N)=Nc1nc(-c2ccccc2)c2cc(F)ccc2n1,–,–,–,–,–,–
CC(C)CC(=O)N=C1SC2CS(=O)(=O)CC2N1Cc1ccccc1Cl (stereo not given),·,·,·,·,–,·
COc1ccccc1C(=O)NNC(=S)NC(=O)c1sc2ccccc2c1Cl,–,–,–,–,–,–
N/C(=N\OC(=O)c1ccc2c(c1)OCO2)c1cccnc1,3.55,–,–,–,·,–
Cc1ccc(-c2cc(-c3ccc(C)cc3O)[nH]n2)cc1,·,·,·,·,–,·
CNc1ncc(C(=O)c2ccc(Cl)c(Cl)c2)s1,4.32,–,–,–,–,–
CC1(C)Oc2ccc(NC(=O)c3ccco3)cc2O1,–,–,128.7,–,·,–
SMILES,NF-kB expr up,APP 5'UTR act,STAT1 activator,STAT1 inh,Pf gamet viab,STAT3 activator
COc1ccc(/C=C/C(=O)Nc2ccccc2C(=O)N2CCCC2)cc1,–,–,–,–,·,–
CCOC(=O)C(C)Sc1nc(-c2ccccc2)nc2ccccc12 (stereo not given),–,–,–,–,–,–
Cc1[nH]n(-c2cccc(Cl)c2)c(=O)c1C=NCc1ccco1,6.74,144.6,–,–,–,–
CC(=O)c1c(C)nc(-c2ccc(Cl)cc2)nc1N=CN(C)C,–,–,–,–,–,–
CCSc1ncnc2c1oc1ccccc12,–,–,–,–,–,–
C=CCC1(CC=C)CCCN1C(=O)CC1C(=O)NCCN1Cc1cccc(OC)c1OC (stereo not given),–,–,–,–,–,–
Nc1ncccc1OCc1ccc(Br)cc1,–,–,141.1,–,–,–
Cc1ccccc1OCc1nc(-c2ccccc2)no1,–,–,136.9,–,·,–
Nc1n[nH]c(C2CC2)c1N=Nc1ccc(Cl)c(Cl)c1,·,·,·,·,–,·
COc1ccc(C(=O)Nc2cccc(OC)c2)cc1,5.79,–,–,–,·,–
COc1ccc(C2=NN(C(=O)CN3CCOCC3)C(c3nc4ccccc4[nH]3)C2)cc1 (stereo not given),–,–,132.8,–,–,–
COc1ccc(SCC(=O)Nc2ccc(N3CCN(C)CC3)c(F)c2)cc1,–,–,–,–,·,–
Cc1occc1C(=O)NNC(=S)Nc1ccccc1C(F)(F)F,–,–,133,–,–,–
COc1ccc(OC)c(NC(=O)c2ccc(OC3CSC3)cc2)c1,–,–,–,–,–,–
Nc1ncc(Br)cc1N=Cc1ccccc1,4.66,–,149.2,–,–,–
CC(C)(C)C(=O)NC(=S)Nc1cccc(C(=O)O)c1,·,–,130.9,–,–,–
CCn1nnc(NC(=O)c2ccc(C(C)(C)C)cc2)n1,3.66,–,–,–,–,–
Cc1nn(-c2ccccc2)c2c1C(c1c(C)[nH]c(C#N)c1C)C(C#N)=C(N)O2 (stereo not given),–,–,–,–,–,134
Cc1ccc(NC(=O)Nc2cc(C)on2)cc1,–,–,130.1,–,–,–
Nc1cccc(-c2cn3cc(C(F)(F)F)cc(Cl)c3n2)c1,6.8,·,130,–,–,–
CCN(CC)C(=S)SC1CCCCN(C(=O)c2ccccc2)C1=O (stereo not given),·,·,·,·,–,·
CC12CCC(C/C1=N/NC(=O)Nc1ccccc1)C2(C)C (stereo not given),–,–,–,–,–,–
COc1cccc(NC(=S)N/N=C2\CC3CCC2(C)C3(C)C)c1 (stereo not given),–,–,129,–,–,–
CCOc1ccc2nc(C(C)O)[nH]c2c1 (stereo not given),–,–,–,–,·,–
Cc1cc(Cl)ccc1OCCCC(N)=O,–,–,–,–,·,–
SMILES,NF-kB expr up,APP 5'UTR act,STAT1 activator,STAT1 inh,Pf gamet viab,STAT3 activator
COc1ccccc1NC(=O)Nc1ccc(C)cn1,·,·,·,·,–,·
O=C(CC(C(=O)O)c1ccc(Cl)cc1)c1ccccc1 (stereo not given),–,–,–,–,–,–
Clc1ccccc1OCc1nnc(-c2ccccc2)o1,3.42,–,151.2,–,–,143.6
c1ccc(-c2csc(-c3cccnc3)n2)cc1,–,–,131.8,–,–,–
Cc1c(NC(=O)c2ccc(S(=O)(=O)N3CCOCC3)cc2)c(=O)n(-c2ccccc2)n1C,·,·,·,·,–,·
COc1cc(F)cc(-c2ccc3c(c2)c(C#Cc2ccsc2)c(-c2cc(OC)cc(OC)c2)n3C)c1,·,·,·,·,–,·
CCCCCCCC[n+]1cccc2c3ccccc3ccc21,–,–,–,37.9,–,–
O=C1CC(c2ccco2)CC2=C1C1c3ccccc3C(=O)N1c1ccccc1N2 (stereo not given),8.45,–,–,–,·,–
Cc1cccc(C(=O)Oc2ccc(/C=N/O)cc2)c1,–,149.0,135.2,–,–,–
Cc1cccc[n+]1CCCCCCCCCC[n+]1ccccc1C,–,–,–,–,·,–

# High-throughput results: PubChem, several laboratories
